Activity calls are given as the source filed them. No cut-off for these calls is given here.
Legend:
[1] = Cytotoxicity against human CAL-1 cells assessed as cell growth at 10 uM after 48 hrs by MTT assay relative to untreated control; format: functional; conditions: CAL1, 48 h, read-out: Activity
In short: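 CAL1 melanoma cells grown in DMEM with 2 mM L-glutamine and 10% FCS at 37 °C, 5% CO2. Seeded at 10^4 cells/well, grown 24 h, then treated 48 h across 100–0.01 μM (compounds dissolved in medium). Read-out: 0.5 mg mL⁻¹ MTT for 4 h, crystals dissolved in EtOH/DMSO 1:1, absorbance at 540 nm.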

[2] = tested on: SK-OV-3; experiment: Cytotoxicity against human SKOV3 cells after 48 hrs by SRB assay; format: functional; conditions: SK-OV-3, 48 h
In short: (§1)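 NCI-60 five-dose mode on the full human tumour line panel. Concentrations ran from 100 to 0.01 µM with 48 h continuous exposure. Growth was estimated by SRB protein staining against untreated controls, and IC50 values were derived from the dose–response.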

[3] = tested on: SK-MEL-2; experiment: Cytotoxicity against human SK-MEL-2 cells assessed as cell growth at 10 uM after 48 hrs by MTT assay relative to untreated control; format: functional; conditions: SK-MEL-2, 48 h, read-out: Activity
In short: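 Melanoma lines grown at 37 °C in humidified 5% CO2: MDA-MB-435 in DMEM/Ham's F12 1:1 with 10% FCS and antibiotics, SK-MEL-2 in RPMI-1640 with 10% FCS. Cells plated 24 h, then exposed 48 h to 100–0.01 µM (dilutions from fresh 100 µM stock in medium). MTT 0.5 mg/mL added for 4 h, crystals dissolved in EtOH/DMSO 1:1, absorbance read at 540 nm. Mean ± SD of three independent experiments.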

[4] = tested on: RPMI-8226; experiment: Cytotoxicity against human RPMI8226 cells after 48 hrs by SRB assay; format: functional; conditions: RPMI-8226, 48 h
In short: (§2)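 NCI-60 five-dose screen: cells exposed continuously for 48 h across 100 to 0.01 µM. Growth or viability estimated by sulforhodamine B protein staining, read spectrophotometrically against untreated controls; IC50 taken from the dose-response.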

[5] = tested on: RXF 393; experiment: Cytotoxicity against human RXF393 cells after 48 hrs by SRB assay; format: functional; conditions: RXF 393, 48 h; in short: as §2
[6] = tested on: BT-549; experiment: Cytotoxicity against human BT549 cells after 48 hrs by SRB assay; format: functional; conditions: BT-549, 48 h
In short: (§3)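 NCI-60 five-dose testing, 100 to 0.01 µM, under a 48 h continuous-exposure protocol. Growth estimated by SRB protein assay, read spectrophotometrically against untreated controls; IC50 derived from the dose-response.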

[7] = tested on: MDA-MB-435; experiment: Cytotoxicity against human MDA-MB-435 cells at 5 uM by MTT assay; format: functional, cell-based; conditions: TDE = time-dependent effect
In short: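 MDA-MB-435 cells in DMEM/Ham's F12 (1:1) with 10% FCS, 37 °C, 5% CO2. Time course at a fixed 5 µM, incubated 8, 16, 24 or 48 h. Viability then read by MTT reduction (0.5 mg/mL, 4 h), formazan dissolved in EtOH/DMSO, absorbance at 540 nm, as percent living cells.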

[8] = tested on: HCT-15; experiment: Cytotoxicity against human HCT15 cells after 48 hrs by SRB assay; format: functional; conditions: HCT-15, 48 h; in short: as §3
[9] = tested on: K562; experiment: Cytotoxicity against human K562 cells after 48 hrs by SRB assay; format: functional; conditions: K562, 48 h; in short: as §3
[10] = tested on: SNB-19; experiment: Cytotoxicity against human SNB19 cells after 48 hrs by SRB assay; format: functional; conditions: SNB-19, 48 h; in short: as §1
[11] = tested on: COLO 205; experiment: Cytotoxicity against human COLO205 cells after 48 hrs by SRB assay; format: functional; conditions: COLO 205, 48 h; in short: as §3
[12] = tested on: SNB-75; experiment: Cytotoxicity against human SNB75 cells after 48 hrs by SRB assay; format: functional; conditions: SNB-75, 48 h; in short: as §1
[13] = tested on: IGROV-1; experiment: Cytotoxicity against human IGROV1 cells after 48 hrs by SRB assay; format: functional; conditions: IGROV-1, 48 h; in short: as §3
[14] = molecular target: Cyclin-dependent kinase 1 (Homo sapiens) (UniProt P06493); experiment: Inhibition of human CDK1 at 10 uM
In short: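 Kinase selectivity panel of 19 protein tyrosine kinases and 30 serine/threonine kinases, run by a contract lab (CEREP). Each compound was tested at a single dose of 10 μM in duplicate.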

[15] = tested on: A549; experiment: Cytotoxicity against human A549 cells after 48 hrs by SRB assay; format: functional; conditions: A549, 48 h; in short: as §3
[16] = tested on: 786-0; experiment: Cytotoxicity against human […] cells after 48 hrs by SRB assay; format: functional; conditions: 786-0, 48 h; in short: as §3
[17] = tested on: NCI-H460; experiment: Cytotoxicity against human NCI-H460 cells after 48 hrs by SRB assay; format: functional; conditions: NCI-H460, 48 h; in short: as §2
[18] = tested on: HL-60(TB); experiment: Cytotoxicity against human HL-60(TB) cells after 48 hrs by SRB assay; format: functional; conditions: HL-60, 48 h
In short: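 NCI-60 human tumour cell line panel; continuous 48 h exposure to five concentrations from 100 to 0.01 µM. Cell growth was read spectrophotometrically by sulforhodamine B protein staining against untreated controls, and […] was taken from the dose–response.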

[19] = tested on: CAKI-1; experiment: Cytotoxicity against human Caki1 cells after 48 hrs by SRB assay; format: functional; conditions: CAKI-1, 48 h; in short: as §3
[20] = Cytotoxicity against human OVCAR5 cells after 48 hrs by SRB assay; format: functional; conditions: OVCAR-5, 48 h; in short: as §2
[21] = tested on: NCI-H23; experiment: Cytotoxicity against human NCI-H23 cells after 48 hrs by SRB assay; format: functional; conditions: NCI-H23, 48 h; in short: as §2
[22] = Cytotoxicity against human NCI-ADR-RES cells after 48 hrs by SRB assay; format: functional; in short: as §2
[23] = tested on: SF-268; experiment: Cytotoxicity against human SF268 cells after 48 hrs by SRB assay; format: functional; conditions: SF-268, 48 h; in short: as §2
[24] = tested on: M14; experiment: Cytotoxicity against human M14 cells after 48 hrs by SRB assay; format: functional; conditions: M14, 48 h; in short: as §3
[25] = read-out: LC50 (the source's name)

Sequence of Cyclin-dependent kinase 1 (Homo sapiens) (P06493 whole entry, looked up): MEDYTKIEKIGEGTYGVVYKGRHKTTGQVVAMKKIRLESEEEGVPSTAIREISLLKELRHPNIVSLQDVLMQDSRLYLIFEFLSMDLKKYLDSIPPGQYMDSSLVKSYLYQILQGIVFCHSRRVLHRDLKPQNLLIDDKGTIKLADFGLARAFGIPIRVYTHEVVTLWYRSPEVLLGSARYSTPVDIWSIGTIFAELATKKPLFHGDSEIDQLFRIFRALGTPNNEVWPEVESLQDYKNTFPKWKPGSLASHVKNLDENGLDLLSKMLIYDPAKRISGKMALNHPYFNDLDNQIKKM

Question: Which growth at 10 µM [1] does the source give for `C[C@@H]1NC(c2ccc(Br)cc2)=Nc2nc3ccccn3c2C1=O` here?
Answer: 12%

Question: What about the GI50 [2] of the same molecule?
Answer: 4.41 µM

Question: What about the TGI [2] of the same molecule?
Answer: > 100 µM

Question: What about the CC50 [2, 25] of the same molecule?
Answer: > 100 µM

Question: What about the growth at 10 µM [3] of the same molecule?
Answer: 32%

Question: And the GI50 [4]?
Answer: 7.31 µM

Question: What about the TGI [4] of the same molecule?
Answer: > 100 µM

Question: What about the CC50 [4, 25] of the same molecule?
Answer: > 100 µM

Question: And the GI50 [5]?
Answer: 10.2 µM

Question: What about the TGI [5] of the same molecule?
Answer: 51.8 µM

Question: And the CC50 [5, 25]?
Answer: > 100 µM

Question: What about the GI50 [6] of the same molecule?
Answer: 5.49 µM

Question: And the TGI [6]?
Answer: > 100 µM

Question: What about the CC50 [6, 25] of the same molecule?
Answer: > 100 µM

Question: And the Activity [7]?
Answer: tde

Question: And the GI50 [8]?
Answer: 3.64 µM

Question: And the TGI [8]?
Answer: > 100 µM

Question: And the CC50 [8, 25]?
Answer: > 100 µM

Question: And the GI50 [9]?
Answer: 4.13 µM

Question: And the TGI [9]?
Answer: > 100 µM

Question: What about the CC50 [9, 25] of the same molecule?
Answer: > 100 µM

Question: And the GI50 [10]?
Answer: 7.45 µM

Question: And the TGI [10]?
Answer: > 100 µM

Question: And the CC50 [10, 25]?
Answer: > 100 µM

Question: And the GI50 [11]?
Answer: 1.87 µM

Question: And the TGI [11]?
Answer: 4.75 µM

Question: What about the CC50 [11, 25] of the same molecule?
Answer: 95.8 µM

Question: And the GI50 [12]?
Answer: 0.7 µM

Question: And the TGI [12]?
Answer: 7.06 µM

Question: What about the CC50 [12, 25] of the same molecule?
Answer: > 100 µM

Question: What about the GI50 [13] of the same molecule?
Answer: 51.9 µM

Question: And the TGI [13]?
Answer: > 100 µM

Question: And the CC50 [13, 25]?
Answer: > 100 µM

Question: What about the inhibition [14] of the same molecule?
Answer: inactive

Question: And the GI50 [15]?
Answer: 6.7 µM

Question: What about the TGI [15] of the same molecule?
Answer: > 100 µM

Question: What about the CC50 [15, 25] of the same molecule?
Answer: > 100 µM

Question: What about the GI50 [16] of the same molecule?
Answer: 28.3 µM

Question: What about the TGI [16] of the same molecule?
Answer: > 100 µM

Question: And the CC50 [16, 25]?
Answer: > 100 µM

Question: And the GI50 [17]?
Answer: 3.06 µM

Question: What about the TGI [17] of the same molecule?
Answer: > 100 µM

Question: And the CC50 [17, 25]?
Answer: > 100 µM

Question: And the GI50 [18]?
Answer: 6.49 µM

Question: What about the TGI [18] of the same molecule?
Answer: > 100 µM

Question: And the CC50 [18, 25]?
Answer: > 100 µM

Question: And the GI50 [19]?
Answer: 3.09 µM

Question: And the TGI [19]?
Answer: > 100 µM

Question: What about the CC50 [19, 25] of the same molecule?
Answer: > 100 µM

Question: What about the GI50 [20] of the same molecule?
Answer: 23.5 µM

Question: What about the TGI [20] of the same molecule?
Answer: > 100 µM

Question: And the CC50 [20, 25]?
Answer: > 100 µM

Question: And the GI50 [21]?
Answer: 25.4 µM

Question: What about the TGI [21] of the same molecule?
Answer: > 100 µM

Question: And the CC50 [21, 25]?
Answer: > 100 µM

Question: What about the GI50 [22] of the same molecule?
Answer: 7.45 µM

Question: And the TGI [22]?
Answer: > 100 µM

Question: What about the CC50 [22, 25] of the same molecule?
Answer: > 100 µM

Question: And the GI50 [23]?
Answer: 17.2 µM

Question: What about the TGI [23] of the same molecule?
Answer: > 100 µM

Question: What about the CC50 [23, 25] of the same molecule?
Answer: > 100 µM

Question: What about the GI50 [24] of the same molecule?
Answer: 3.2 µM

Question: And the TGI [24]?
Answer: 48.2 µM

Question: And the CC50 [24, 25]?
Answer: > 100 µM

Source: ChEMBL document CHEMBL3124806, “Imidazopyridine-fused [1,3]-diazepinones: synthesis and antiproliferative activity” (Eur J Med Chem, 2014)
